Test results taken from ChEMBL document CHEMBL2169835, “Flavonoid dimers as novel, potent antileishmanial agents” (J Med Chem, 2012).

Assays:
[1] = Therapeutic index, ratio of IC50 for mouse Peritoneal macrophages to IC50 for SSG-resistant Leishmania donovani 39 amastigote infected in mouse peritoneal macrophages; details: read-out: Ratio IC50
[2] = Cytotoxicity against mouse Peritoneal macrophages cells after 72 hrs by MTS assay; format: cell-based; details: Peritoneal macrophage cell
How it was run: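 Primary mouse peritoneal elicited macrophages were seeded at 2 × 10^4 cells per well in DMEM with 10% heat-inactivated FBS. They were exposed to graded doses for 72 h at 37 °C in 5% CO2. Survival was read by MTS/PMS tetrazolium reduction (OD 490 nm) relative to untreated control. The IC50 was the concentration halving OD. Results are mean ± SEM of 1–4 independent experiments.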

Leishmania donovani [3] = assay: Antimicrobial activity against SSG-resistant Leishmania donovani 39 amastigote infected in mouse peritoneal macrophages assessed as inhibition of parasite growth after 72 hrs by Giemsa staining method; format: functional, organism-based; details: Leishmania donovani, 39, 72 h
How it was run: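 Mouse peritoneal elicited macrophages were seeded on coverslips at 1 × 10^5 cells per well in DMEM with 10% heat-inactivated FBS and left to attach overnight. They were infected overnight with late-log Ld39 promastigotes (parasite:macrophage 20:1) at 37 °C, 5% CO2, then washed. Compounds were applied for 72 h at 37 °C. Giemsa-stained amastigotes per 100 macrophages gave IC50; N = 1−3.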

Leishmania donovani [4] = assay: Antimicrobial activity against SSG-resistant Leishmania donovani 39 promastigote assessed as inhibition of parasite growth after 72 hrs by MTS assay; format: functional, organism-based; details: Leishmania donovani, 39, 72 h
How it was run: (§1)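 Promastigotes were grown in Schneider's medium pH 6.9 with 10% heat-inactivated FBS at 27 °C, seeded at 1 × 10^5 per well, and exposed to serial concentrations for 72 h at 27 °C. Compounds were in DMSO (≤1% final) or water. MTS:PMS (20:1) was added for 4 h, then OD490 was read. Survival was % of untreated control; IC50 = concentration halving OD; N = 1−4.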

Leishmania donovani [5] = assay: Antimicrobial activity against wild-type Leishmania donovani AG83 promastigote assessed as inhibition of parasite growth after 72 hrs by MTS assay; format: functional, organism-based; details: AG83, 72 h
How it was run: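 Promastigotes were grown in Schneider's medium pH 6.9 with 10% heat-inactivated FBS at 27 °C, seeded at 1 × 10^5 per well, and exposed to serial concentrations for 72 h at 27 °C. Compounds were in DMSO (≤1% final) or water. MTS:PMS (20:1) was added for 4 h, then OD490 was read.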

[6] = Therapeutic index, ratio of IC50 for rat L6 cells to IC50 for Leishmania donovani; format: cell-based; details: L6 cells (cytotoxicity) versus Leishmania donovani, read-out: Ratio IC50
L6 = assay: Cytotoxicity against rat L6 cells; format: cell-based
Leishmania donovani [7] = assay: Antimicrobial activity against axenically grown Leishmania donovani amastigotes; format: functional, organism-based
Leishmania donovani [8] = assay: Selectivity ratio of IC50 for Leishmania donovani promastigote to IC50 for SSG-resistant Leishmania donovani 39 amastigote infected in mouse peritoneal macrophages; format: functional
[9] = Therapeutic index, ratio of IC50 for mouse Peritoneal macrophages to IC50 for SSG-resistant Leishmania donovani 39 promastigote; details: read-out: Ratio IC50
How it was run: (§2)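 Index is PEM cytotoxicity IC50 over promastigote IC50. For PEM, cells were seeded at 2 × 10^4 per well in supplemented DMEM, given graded doses for 72 h at 37 °C, 5% CO2, and read by MTS survival.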

[10] = Therapeutic index, ratio of IC50 for mouse Peritoneal macrophages to IC50 for pentamidine-resistant Leishmania donovani AG83PentR50 promastigote; details: read-out: Ratio IC50; how it was run: as §2
[11] = Therapeutic index, ratio of IC50 for mouse PEM cells to IC50 for wild-type Leishmania donovani AG83 promastigote; format: cell-based; details: read-out: Ratio IC50; how it was run: as §2
RAW264.7 = assay: Cytotoxicity against mouse RAW264.7 cells after 72 hrs by MTS assay; format: cell-based; details: RAW264.7, 72 h
How it was run: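 RAW 264.7 murine macrophage line was plated at 1 × 10^4 cells per well in supplemented DMEM. Cells received a graded compound series for 72 h at 37 °C, 5% CO2, with a maximum of 1% DMSO. Viability was measured by MTS with PMS coupling at OD 490 nm, as percent of untreated control. The IC50 was the concentration reducing OD by half, given as mean ± SEM, N = 1–4.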

Leishmania donovani [12] = assay: Antimicrobial activity against pentamidine-resistant Leishmania donovani AG83PentR50 promastigote assessed as inhibition of parasite growth after 72 hrs by MTS assay; format: functional, organism-based; details: AG83PentR50, 72 h; how it was run: as §1

| Compound | selectivity ratio [1] | IC50 [2] [µM] | IC50 (Leishmania donovani [3]) [µM] | IC50 (Leishmania donovani [4]) [µM] | IC50 (Leishmania donovani [5]) [µM] | selectivity ratio [6] | IC50 (L6) [µM] | IC50 (Leishmania donovani [7]) [µM] | Ratio IC50 (Leishmania donovani [8]) | selectivity ratio [9] | selectivity ratio [10] | selectivity ratio [11] | IC50 (RAW264.7) [µM] | IC50 (Leishmania donovani [12]) [µM] |
| --- | --- | --- | --- | --- | --- | --- | --- | --- | --- | --- | --- | --- | --- | --- |
| O=c1cc(-c2cccc(OCCOCCN(CCOCCOc3cccc(-c4cc(=O)c5ccccc5o4)c3)Cc3ccncc3)c2)oc2ccccc12 | > 21.7 | > 50 | 2.3 | 0.44 | 0.19 | – | – | – | – | – | – | – | – | – |
| O=c1cc(-c2ccc(OCCN(CCOc3ccc(-c4cc(=O)c5ccccc5o4)cc3)Cc3ccncc3)cc2)oc2ccccc12 | > 10 | > 58 | 5.8 | > 50 | 1.4 | – | – | – | – | – | – | – | – | – |
| COc1ccc(-c2cc(=O)c3c(O)cc(O)c(-c4cc(-c5cc(=O)c6c(O)cc(O)cc6o5)ccc4OC)c3o2)cc1 [ISOGINKGETIN] | – | – | – | – | – | 5.8 | 11 | 1.9 | – | – | – | – | – | – |
| O=c1cc(-c2ccc(O)c(O)c2)oc2cc(O)cc(O)c12 [LUTEOLIN] | 10.1 | 77.7 | 7.7 | 89 | 114 | – | – | – | 12 | 0.9 | 0.9 | 0.7 | 43.2 | 90.9 |
| O=c1c(OCCOCCN(CCOCCOc2c(-c3ccccc3)oc3ccccc3c2=O)Cc2ccncc2)c(-c2ccccc2)oc2ccccc12 | > 10.6 | > 33 | 3.1 | 3.1 | 2.5 | – | – | – | – | – | – | – | – | – |
| O=c1c(O)c(-c2ccc(O)c(O)c2)oc2cc(O)cc(O)c12 [QUERCETIN] | > 16.7 | > 100 | 6 | > 100 | 103 | – | – | – | 17 | > 1 | > 1.4 | > 1 | 95.6 | 69.6 |
| sodium stibogluconate | – | – | – | – | – | – | – | – | 11 | – | – | – | – | – |
| O=c1cc(-c2ccc(OCCOCCN(CCOCCOc3ccc(-c4cc(=O)c5ccccc5o4)cc3)Cc3ccncn3)cc2)oc2ccccc12 | > 23.6 | > 33 | 1.4 | 0.58 | 0.44 | – | – | – | – | – | – | – | – | – |
| COc1cc(O)c2c(=O)cc(-c3ccc(OC)c(-c4c(O)cc(O)c5c(=O)cc(-c6ccc(O)cc6)oc45)c3)oc2c1 [GINKGETIN] | – | – | – | – | – | – | – | 2.8 | – | – | – | – | – | – |
| COc1ccc(-c2cc(=O)c3c(O)cc(O)cc3o2)cc1-c1c(O)cc(O)c2c(=O)cc(-c3ccc(O)cc3)oc12 [BILOBETIN] | – | – | – | – | – | – | – | 2.7 | – | – | – | – | – | – |
| O=c1cc(-c2ccc(OCCOCCN(CCOCCOc3ccc(-c4cc(=O)c5ccccc5o4)cc3)Cc3cccnc3)cc2)oc2ccccc12 | 13.8 | 33.1 | 2.4 | 0.98 | 0.56 | – | – | – | – | – | – | – | – | – |
| O=c1cc(-c2ccc(Oc3c(O)cc(O)c4c(=O)cc(-c5ccc(O)cc5)oc34)cc2)oc2cc(O)cc(O)c12 [LANAROFLAVONE] | – | – | – | – | – | – | – | 7.2 | – | – | – | – | – | – |
| NC[C@@H]1O[C@H](O[C@H]2[C@@H](O)[C@H](O[C@@H]3[C@@H](O)[C@H](N)C[C@H](N)[C@H]3O[C@H]3O[C@H](CO)[C@@H](O)[C@H](O)[C@H]3N)O[C@@H]2CO)[C@H](N)[C@@H](O)[C@@H]1O [PAROMOMYCIN] | > 2.4 | > 100 | 41 | 24.5 | 62.6 | – | – | – | – | > 4.1 | > 1.2 | > 1.6 | > 100 | 85.5 |
| O=c1cc(-c2ccc(OCCOCCN(CCOCCOc3ccc(-c4cc(=O)c5ccccc5o4)cc3)Cc3ccncc3Br)cc2)oc2ccccc12 | > 13.1 | > 100 | > 7.6 | > 50 | 0.65 | – | – | – | – | – | – | – | – | – |
| C[C@@H]1[C@H](O)[C@@H](C)/C=C/C=C/C=C/C=C/C=C/C=C/C=C/[C@H](O[C@@H]2O[C@H](C)[C@@H](O)[C@H](N)[C@@H]2O)C[C@@H]2O[C@](O)(C[C@@H](O)C[C@@H](O)[C@H](O)CC[C@@H](O)C[C@@H](O)CC(=O)O[C@H]1C)C[C@H](O)[C@H]2C(=O)O [AMPHOTERICIN B] | 119 | 7.4 | 0.062 | 0.095 | 0.09 | – | – | – | – | 77.9 | 145 | 82.2 | 12 | 0.051 |
| O=c1cc(-c2ccc(OCCOCCN(CCOCCOc3ccc(-c4cc(=O)c5ccccc5o4)cc3)Cc3ccnc(Br)c3)cc2)oc2ccccc12 | > 10 | > 100 | > 10 | > 50 | 1.8 | – | – | – | – | – | – | – | – | – |
| N#Cc1cc(CN(CCOCCOc2ccc(-c3cc(=O)c4ccccc4o3)cc2)CCOCCOc2ccc(-c3cc(=O)c4ccccc4o3)cc2)ccn1 | > 12.1 | > 92 | 7.6 | > 50 | 1.1 | – | – | – | – | – | – | – | – | – |
| O=c1cc(-c2ccc(OCCOCCN(CCOCCOc3ccc(-c4cc(=O)c5cc(F)ccc5o4)cc3)Cc3ccncc3)cc2)oc2ccc(F)cc12 | > 32.3 | > 100 | 3.1 | 0.36 | 0.31 | – | – | – | – | – | – | – | – | – |
| COc1ccc(-c2cc(=O)c3c(O)cc(O)c(-c4cc(-c5cc(=O)c6c(O)cc(OC)cc6o5)ccc4OC)c3o2)cc1 [SCIADOPITISIN] | – | – | – | – | – | – | – | 8.2 | – | – | – | – | – | – |
| O=c1cc(-c2ccc(OCCOCCN(CCOCCOc3ccc(-c4cc(=O)c5ccccc5o4)cc3)Cc3ccccn3)cc2)oc2ccccc12 | > 8 | > 33 | 4.1 | 4.2 | 5 | – | – | – | – | – | – | – | 53 | – |
| O=c1cc(-c2ccccc2OCCOCCN(CCOCCOc2ccccc2-c2cc(=O)c3ccccc3o2)Cc2ccncc2)oc2ccccc12 | > 1.6 | > 11 | 7 | 4 | 2.3 | – | – | – | – | – | – | – | – | – |
| COc1c(-c2ccc(OCCOCCN(CCOCCOc3ccc(-c4oc5ccccc5c(=O)c4OC)cc3)Cc3ccncc3)cc2)oc2ccccc2c1=O | > 9.6 | > 50 | 5.2 | 0.98 | 0.98 | – | – | – | – | – | – | – | – | – |
